How the values were obtained:
[1] = tested on: BclXL_FL; experiment: DSC thermal stability of BclXL_FL; type: physicochemical, human; settings: BclXL_FL alone, 50mM Sodium phosphate, pH 8.0, 10–50μM protein, 40–120°C, 1°C/min, 3atm, repeated at least three times
[2] = SEC-coupled analytical light scattering; type: physicochemical, human; settings: for oligomeric state in solution / Mw/Mn / Rg/Rh / dimer fraction / approximate mass of higher-order oligomer: ALS; for oligomeric state in solution / Rh / Mn / Mw/Mn / Mw / Rg / Rg/Rh / dimer fraction: pH 8, 10°C; for Rh: hydrodynamic radius, ALS (DLS); for Rh / Mn / Mw / Rg: at least three independent measurements; for Rh / Mn / Mw/Mn / Mw / Rg / Rg/Rh: ± one standard deviation; for Mn: number-average molar mass; for Mn / Mw / Rg: ALS (SLS); for Mw/Mn: polydispersity; for Mw: weighted-average molar mass; for Rg: radius of gyration; for Rg/Rh: shape ratio
Summary of the method: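 His-tagged human BclXL (residues 1–233 or 1–200) was expressed in E. coli and purified by Ni-NTA then SEC. It was run at 10–50μM starting concentration in 50mM sodium phosphate, 100mM NaCl, 1mM EDTA, 5mM β-mercaptoethanol, pH 8.0, on Superdex 200 at 1ml/min and 10°C. Mw, Mn and Rg came from triple-angle SLS (Zimm fit); Rh came from DLS at 90° (Stokes-Einstein). n≥3, ±SD.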

[3] = tested on: BclXL_FL; experiment: Steady-state fluorescence; set-up: species or system human; settings: BclXL_FL alone, 5μM; SSF, excitation 290nm, pH 8.0, 25 °C
[4] = tested on: BclXL_FL; experiment: TEM of negatively-stained BclXL_FL; set-up: species or system human; settings: 25μM BclXL_FL alone; 50mM Sodium phosphate, pH 8.0, negative staining
Summary of the method: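 Full-length His-tagged human BclXL (residues 1–233) was expressed in E. coli and purified by Ni-NTA and SEC. It was imaged at 25μM, alone or with a 10-molar excess of a 20-mer BH3 peptide, in 50mM sodium phosphate pH 8.0. Samples were negatively stained and viewed by TEM at 80kV and 105,000 magnification.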

Substance | oligomeric state in solution [2] | Rh ([2]; Dimer) [Å] | Mn ([2]; Dimer) [kD] | Mw/Mn ([2]; Dimer) | Mw ([2]; Dimer) [kD] | Rh ([2]; Monomer) [Å] | Mn ([2]; Monomer) [kD] | Mw/Mn ([2]; Monomer) | dimer fraction [2] | further results
BclXL_FL: Full-length BclXL (residues 1–233), human, with an N-terminal His-tag, expressed in Escherichia coli | predominantly associates into higher-order oligomers | 47 ± 2 | 61 ± 3 | 1.01 ± 0.01 | 62 ± 3 | 36 ± 1 | 31 ± 1 | 1.00 ± 0.01 | minor fraction | melting temperature (Tm) [1]: > 120 °C; Rh ([2]; Multimer): 99 ± 2 Å; Mn ([2]; Multimer): 321 ± 25 kD; Mw/Mn ([2]; Multimer): 1.14 ± 0.02; Rg ([2]; Multimer): 107 ± 4 Å; Rg/Rh ([2]; Multimer): 1.10 ± 0.01; Mw ([2]; Multimer): 361 ± 26 kD; Rh ([2]; Polymer): 175 ± 6 Å; Mn ([2]; Polymer): 3134 ± 147 kD; Rg ([2]; Polymer): 198 ± 8 Å; Rg/Rh ([2]; Polymer): 1.13 ± 0.02; Mw ([2]; Polymer): 3355 ± 188 kD; oligomer equilibrium on SEC re-analysis ([2]; SEC-resolved fractions re-analyzed on SEC column): reversible monomer-dimer-multimer-polymer equilibrium; approximate mass of higher-order oligomer ([2]; multimer): ~ 300 kD; approximate mass of higher-order oligomer ([2]; polymer): ~ 3000 kD; intrinsic fluorescence relative to BclXL_dTM [3]: much higher than that observed for the BclXL_dTM construct; TEM appearance [4]: rod-like appearance in solution
BclXL_dTM: BclXL in which the TM domain is deleted (residues 1–200), human, with an N-terminal His-tag, expressed in Escherichia coli | largely monomeric in solution | 41 ± 3 | 54 ± 2 | 1.00 ± 0.01 | 54 ± 2 | 33 ± 2 | 28 ± 2 | 1.00 ± 0.00 | minor fraction | 

— PMC3268818 (Journal of Molecular Biology, 2011)
